Screening data as filed in PubChem.
GPR7 antag: blocks human GPR7 receptor signaling; GPR7-expressing cells, fluorescence antagonist assay; inhibition, % at 4.4 µM; 290,000 tested, 1.1% active; in the data active = inhibition above about 16%, passing the limit was not always enough;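 also: cells stimulated with the agonist NPW; 0% = agonist with vehicle and 100% = vehicle without agonist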
Target sequence (P48145 whole entry, looked up): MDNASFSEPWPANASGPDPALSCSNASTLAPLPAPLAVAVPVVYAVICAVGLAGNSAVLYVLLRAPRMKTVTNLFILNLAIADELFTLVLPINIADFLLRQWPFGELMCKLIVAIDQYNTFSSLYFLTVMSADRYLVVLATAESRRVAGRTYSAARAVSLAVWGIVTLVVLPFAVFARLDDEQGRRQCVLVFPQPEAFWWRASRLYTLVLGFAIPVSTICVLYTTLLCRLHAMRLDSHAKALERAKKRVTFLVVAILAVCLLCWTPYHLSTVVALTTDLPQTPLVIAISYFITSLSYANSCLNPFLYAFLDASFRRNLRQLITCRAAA
p-CIP stab down: p/CIP protein destabilization. 290,000 tested, 0.01% active. decrease of EGFP signal, % at 10 µM. Q05BA5. F442A p/CIP-EGFP cells, EGFP fluorescence, 16 h. AID 1984;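 active = EGFP signal decrease of at least 30% at 10 µM or well 3 SD below plate mean, unless failing retest; inactive = the rest, including hits failing retest or dose response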
core dimer inh: HCV core protein dimerization inhibition; 300,000 tested, 0.33% active; TR-FRET GST/Flag-core106 dimerization, 1536-well; inhibition, % at 5 µM;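 active = inhibition above the mean of all tested compounds plus 3 SD, set per screening campaign, cut at about 45% in these data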
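System: GST/Flag-tagged HCV core106 proteins. Incubation: compound-protein-antibody incubation 4 h at 22.5 °C. Technique: HTRF with 340 nm excitation, 617/671 nm emission. Medium: KF-containing HEPES buffer, pH 7.45, DTT, CHAPS, BSA. Read-out: inhibition (%) from 671 over 617 nm ratio. Also added: Eu(K)-anti-GST 90 ng/mL plus XL665-anti-Flag 1 µg/mL.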
NS3 helicase inh: HCV NS3 helicase inhibition | NS3 helicase DNA unwinding, Cy5 molecular beacon fluorescence | inhibition, % at 10.9 µM | 290,000 tested, 0.56% active | AID 1800;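 active = inhibition above the mean of all tested compounds plus 3 SD, set per campaign, cut at about 35% in these data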;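 also: 0% = DMSO wells and 100% = thioflavine S control wells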
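Assay system – hepatitis C virus NS3 helicase domain fragment enzyme · Buffer or medium – MOPS pH 6.5, MgCl2, DTT, Tween20, BSA · Reagent – Cy5/quencher beacon DNA duplex and ATP to start · Compound – single 10.9 µM dose · Timing – 1 h at 25 °C · Technique – Cy5 beacon fluorescence read at start and 1 h · Measure – % inhibition of unwinding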
DNA FID counter: fluorescent intercalator displacement, NS3 helicase counter-screen. DNA fluorescent intercalator displacement, fluorescence. inhibition, % at 7.9 µM. 290,000 tested, 0.17% active. AID 1845; in the data active = inhibition above about 37%;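 also: 0% = vehicle and 100% = reference compound; higher means more ethidium bromide displaced from hairpin DNA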
Starred values were filed as active, the others as inactive; x = no result given. Rows were chosen to be rich in hits. Some 1.9% of all compounds tested hit in one or more screens of this group.

SMILES	GPR7 antag	p-CIP stab down	core dimer inh	NS3 helicase inh	DNA FID counter
O=C(Nc1ccnn1C1CCN(Cc2ccc(O)c(Cl)c2)CC1)C1CCCC1	-8.8	-1.3	-10.4	9.0	6.1
CC1CCC2(CC1)NC(=O)N(CC(=O)NC(=O)Nc1ccc3c(c1)OCCO3)C2=O (configuration not stated)	19.6*	-7.1	-5.7	3.0	-15.9
CC(=O)[C@H]1[C@@H]2C(=O)N(c3cccc(Cl)c3)C(=O)[C@@H]2[C@H]2c3ccccc3C=CN21	-4.8	-2.7	58.4*	16.6	-10.1
COc1ccc(C(c2nnnn2C2CCCC2)N2CCc3ccccc3C2)cc1OC (configuration not stated)	21.7*	-13.2	x	-20.3	-17.9
O=C(c1ccc(O)c(Cl)c1)N1CCN(S(=O)(=O)c2ccccc2)CC1	-9.7	-16.5	4.9	1.9	-8.4
CCc1ccccc1NC(=S)N(CCCN(C)C)Cc1cc2cc3c(cc2[nH]c1=O)OCO3	-6.1	-5.6	1.7	-13.6	43.2*
O=C(COc1ccccc1)Nc1ccc(-c2nnc(-c3ccco3)o2)cc1	-13.8	-3.4	51.8*	-0.8	3.6
Cc1ccc2nc(NC(=O)c3ccc(N4C(=O)CCC4=O)cc3)sc2c1	9.6	2.1	47.9*	2.4	11.0
N#C/C(=C\c1ccc([N+](=O)[O-])cc1)c1ccccn1	-10.3	-11.3	3.4	2.1	0.7
CC(=O)N1CCN(c2ccccc2NC(=O)COc2ccc(Cl)cc2Cl)CC1	18.5*	-9.7	12.0	-13.9	-43.1
CN1CCN(S(=O)(=O)c2ccc(NC(=O)Cc3cccs3)cc2)CC1	-14.4	-4.9	7.5	1.6	12.0
COc1ccc(NC(=O)C2CCN(S(=O)(=O)c3ccc4c(c3)NC(=O)C(C)S4)CC2)cc1 (configuration not stated)	5.2	-36.0	6.8	-7.5	-40.9
O=C(O)c1ccc(N/N=C/c2ccc(-c3cccc(Cl)c3)o2)cc1	-1.1	-10.8	-2.0	-8.2	-15.2
CC(=O)c1ccc2c(c1)C1C=CCC1C(c1ccc(S(=O)(=O)N3CCOCC3)cc1)N2 (configuration not stated)	-5.7	-11.3	78.8*	10.5	-10.6
Cc1ccc(-n2cc(C(=O)c3ccc(F)cc3)nn2)cc1Cl	4.8	1.0	69.6*	-4.6	-0.6
O=C(O)c1ccc2c(c1)C(=O)N(c1cccc(C(=O)/C=C/c3ccccc3)c1)C2=O	-1.1	-5.2	18.3	3.9	3.0
Nc1c(C(=O)NCc2ccc3c(c2)OCO3)nnn1CC(=O)Nc1ccc(Br)cc1	1.9	2.8	-3.2	4.2	-6.7
COc1ccc(C(O)Cn2c(=N)n(CCCN(C)C)c3ccccc32)cc1 (configuration not stated)	-4.6	-4.0	-3.9	-5.8	38.0*
C=CCn1c(SCC(=O)NCC2CCCO2)nc2scc(-c3ccccc3)c2c1=O (configuration not stated)	3.9	-14.9	-1.4	-1.2	-32.4
NS(=O)(=O)c1ccc(NC(=O)COC(=O)CCNC(=O)NC23CC4CC(CC(C4)C2)C3)cc1	17.0*	-13.5	-4.1	-1.6	-15.7
N#C/C(=C\c1ccco1)c1nc2ccccc2s1	6.0	-43.2	-8.3	7.0	-6.0
CCN(CC)CCCN(C(=O)c1ccc(OC)cc1)c1nc(-c2ccc(OC)cc2)cs1	1.9	5.3	-7.4	-82.0	44.1*
CC(C)c1ccc(CNC(=O)C(=O)Nc2nccs2)cc1	-2.6	4.5	-7.7	2.2	-3.5
CCCOC(=O)c1ccc(NC(=O)c2cc(=O)[nH]c3ccccc23)cc1	-15.0	3.1	-0.1	0.1	-14.9
Cc1ccc(-c2nc3s/c(=C\c4ccco4)c(=O)n3n2)cc1	-13.9	4.5	33.3	16.9	-8.2
SMILES	GPR7 antag	p-CIP stab down	core dimer inh	NS3 helicase inh	DNA FID counter
O=C(c1ccco1)[C@@H]1[C@@H]2C(=O)N(c3ccc(Br)cc3)C(=O)[C@@H]2C2c3ccccc3C=CN21 (some centres not stated)	-9.2	-19.1	x	42.8*	-27.1
COC(=O)CN1C(C)=Nc2ccc(C)cc2C1c1ccccc1 (configuration not stated)	9.0	-8.6	-1.9	-1.5	0.4
Cn1c(N)c(C(=O)COC(=O)c2cc(-c3ccco3)nc3ccccc23)c(=O)n(Cc2ccccc2)c1=O	-10.8	-15.3	47.1*	12.0	-18.1
Cc1[nH]c(C)c(S(=O)(=O)N2CCN(c3ccc(Cl)cc3)CC2)c1C(=O)N1CCCC1	3.2	3.5	2.8	-4.4	-29.8
COc1cccc2c1cc1c(=O)n(CC(=O)N3CCC(C)CC3)nc(C)n12	1.6	3.5	10.9	-1.7	-30.6
Cc1cc(N2Cc3ccccc3C2)ccc1C=O	-14.6	3.8	47.8*	1.0	-5.7
COc1ccc(NC(=O)c2sc3ncn(CC(=O)N4CCCCC4)c(=O)c3c2C)cc1OC	-3.0	-2.6	-2.0	-1.7	-45.5
COc1ccc(NC(=O)c2ccc3c(=O)n(-c4ccc(OC)cc4OC)c(=S)[nH]c3c2)c(OC)c1	3.7	3.7	9.2	-3.7	10.2
COc1cc(NC(=O)c2ccccc2)c(OC)cc1NC(=O)Cc1cccs1	-8.0	6.2	66.5*	11.5	-16.0
COC(=O)c1cc(NC(=O)Cc2cccs2)cc(C(=O)OC)c1	-12.5	-5.1	49.2*	13.6	-5.7
CC1=NN(c2ccc(C(=O)OC(C)C)cc2)C(=O)/C1=C\C=C\c1ccco1	-8.9	-1.0	16.8	22.8	-6.6
COc1cc(C2NCCc3c2[nH]c2ccccc32)ccc1OC(C)C (configuration not stated)	3.1	0.3	-2.9	-29.7	37.0*
Cc1ncc(CN2CCCC(C(=O)Nc3ccc(-c4ccco4)cc3)C2)n1C (configuration not stated)	-5.1	-3.4	-2.9	-30.2	21.1
Cc1ccccc1C1CC(c2cccs2)Nc2nnnn21 (configuration not stated)	5.7	-3.2	-0.3	6.4	-9.8
CCCC(=O)OCCNc1cc(Sc2nc3ccccc3[nH]2)c2nonc2c1[N+](=O)[O-]	25.3*	-4.6	2.3	-57.4	9.9
Cc1ccccc1-c1nn(-c2ccc(F)cc2F)cc1CNCCCN(C)C	1.3	3.6	-7.3	-49.8	42.2*
O=C(Cn1ccc2cc(S(=O)(=O)N3CCCC3)ccc21)NCc1ccco1	-5.2	0.9	-3.7	2.2	-5.8
COc1ccc(OCCCC(=O)Nc2ncn[nH]2)cc1	-0.7	1.9	2.1	6.9	-3.3
CSc1nc(NCCOCCO)c2sc3nc(-c4ccco4)c4c(c3c2n1)CCC4	-3.4	-8.0	87.0*	30.2	-27.8
CC1(C(=O)OCC(=O)Nc2ccc3ccccc3c2)CC1(Cl)Cl (configuration not stated)	1.1	-1.9	2.3	10.2	-7.5
COC(CNC(=O)c1ccc2c(c1)ncn2-c1cccc(C)c1)OC	6.6	0.2	0.7	-3.5	-23.5
O=C(CSC1=NS(=O)(=O)c2ccccc2N1)Nc1ccccc1F	x	x	2.2	x	x
CCCCn1c(O)c(/C=C/C=C/C=Nc2ccccc2)sc1=S	-16.0	-15.8	62.8*	22.2	-15.0
COc1ccc(-c2ccc(CCC(=O)O)n2Cc2ccco2)cc1	5.1	6.2	-0.7	17.8	-22.2
CCOC(=O)c1cnc(-c2ccccc2)nc1Oc1ccc(Cl)c(Cl)c1	18.5*	-9.5	-5.2	-1.8	-1.4
Cc1cccc(NC(=S)N(CCCN(C)C)Cc2cc3cc4c(cc3[nH]c2=O)OCO4)c1	-3.2	-12.9	-0.1	-2.2	37.6*
